Molecules are shown by their SMILES. Active and inactive are the calls of the source. Bounds are passed on as bounds.

The source of these data is ChEMBL document CHEMBL2150954, “A novel, unusually efficacious duocarmycin carbamate prodrug that releases no residual byproduct” (J Med Chem, 2012).

The nature of series [1]: Half life in calf serum at 2 uM by RP-HPLC analysis. The series is classed as ADME, cell-free, Bos taurus. The note with it: cattle.
The nature of series [2]: Drug degradation in NaHCO3/MeOH solution assessed as hydrolysis after 48 hrs. Format: physicochemical. The note with it: read-out: Drug degradation.
Series [3] in a line: Drug degradation in NaHCO3/MeOH solution assessed as hydrolysis after 2 hrs. Format: physicochemical. The note with it: read-out: Drug degradation.
The nature of series [4]: Chemical stability of the compound in DMAP/CH2Cl2 solution after 2 hrs. Format: physicochemical.
Series [5] is described as follows: Drug degradation in NaHCO3/1:1 of DMF:H2O solution assessed as hydrolysis after 2 hrs. The series is classed as physicochemical. The conditions noted are these: NaHCO3 in 1:1 DMF:H2O solution; read-out: Drug degradation.
Series [6] in a line: Chemical stability of the compound in 1:1 of TFA/CH2Cl2-4N HCl/EtOAc solution for 48 hrs. The series is classed as physicochemical. The note with it: buffer.
The nature of series [7]: Chemical stability of the compound in DMAP/CH2Cl2 solution after 24 hrs. The series is classed as physicochemical.
A short description of series [8]: Chemical stability of the compound in NaHCO3/THF solution after 24 hrs. The series is classed as physicochemical.
The test system of series [9] is L1210. The series is described as follows: Cytotoxicity against mouse L1210 cells. The series is classed as functional, cell-based.
Series [10] in a line: Drug degradation in DMAP/CH2Cl2 solution assessed as hydrolysis after 48 hrs. Format: physicochemical. The note with it: read-out: Drug degradation.
Series [11] can be described thus: Chemical stability of the compound in Et3N/CH2Cl2 solution after 2 hrs. Format: physicochemical.
Series [12] is described as follows: Chemical stability in THF after 48 hrs in presence of 100 equiv BnSH and BnOH. The series is classed as physicochemical. Summed up:
(§1)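 Compound exposed to 100 equiv each of BnSH and BnOH in MeOH or THF at 23 °C for 48 h and monitored for cleavage.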

A short description of series [13]: Chemical stability of the compound in NaHCO3/THF solution after 2 hrs. The series is classed as physicochemical.
A short description of series [14]: Drug degradation in MeOH after 24 hrs in presence of 100 equiv BnNH2. The series is classed as physicochemical.
A short description of series [15]: Drug degradation in NaHCO3/1:1 of THF:H2O solution assessed as hydrolysis after 48 hrs. Format: physicochemical. The conditions noted are these: NaHCO3 in 1:1 THF:H2O solution; read-out: Drug degradation.
Series [16] in a line: Drug degradation in 1:1 of TFA/CH2Cl2-4N HCl/EtOAc solution assessed as cleavage of Boc protecting group. The series is classed as physicochemical. The note with it: buffer.
The nature of series [17]: Drug degradation in NaHCO3/MeOH solution assessed as hydrolysis after 24 hrs. The note with it: read-out: Drug degradation. The series is classed as physicochemical.
Series [18] can be described thus: Chemical stability in MeOH after 48 hrs in presence of 100 equiv BnSH and BnOH. The series is classed as physicochemical. The gist of the method: as §1
Series [19] can be described thus: Chemical stability of the compound in Et3N/CH2Cl2 solution after 24 hrs. Format: physicochemical.
Series [20] is described as follows: Drug degradation in NaHCO3/THF solution assessed as hydrolysis after 48 hrs. The series is classed as physicochemical. The note with it: read-out: Drug degradation.
A short description of series [21]: Chemical stability of the compound in Et3N/CH2Cl2 solution after 48 hrs. The series is classed as physicochemical.
A short description of series [22]: Drug degradation in NaHCO3/1:1 of DMF:H2O solution assessed as hydrolysis after 48 hrs. Format: physicochemical. The note with it: NaHCO3 in 1:1 DMF:H2O solution; read-out: Drug degradation.
Series [23] is described as follows: Drug degradation in NaHCO3/1:1 of THF:H2O solution assessed as hydrolysis after 24 hrs. The series is classed as physicochemical. The note with it: NaHCO3 in 1:1 THF:H2O solution; read-out: Drug degradation.
Series [24] can be described thus: Chemical stability in THF after 24 hrs in presence of BnNH2. Format: physicochemical.
Series [25] is described as follows: Drug degradation in NaHCO3/1:1 of THF:H2O solution assessed as hydrolysis after 2 hrs. The series is classed as physicochemical. The note with it: NaHCO3 in 1:1 THF:H2O solution; read-out: Drug degradation.
Series [26] in a line: Drug degradation in NaHCO3/1:1 of DMF:H2O solution assessed as hydrolysis after 24 hrs. The note with it: NaHCO3 in 1:1 DMF:H2O solution; read-out: Drug degradation. The series is classed as physicochemical.
Series [27] is described as follows: Half life in human plasma at 1 ug/mL at pH 7 by HPLC analysis. Format: ADME, cell-free.
Series [28] deals with L1210. Put plainly: Antitumor activity against mouse L1210 cells xenografted in DBA/2J mouse assessed as mean survival days at 60 ug/kg, ip administered on day 1, 5 and 9 relative to control. Format: functional.
Series [29] has as its system L1210. Put plainly: Antitumor activity against mouse L1210 cells xenografted in DBA/2J mouse assessed as disease cure at 500 […], ip administered on day 1, 5 and 9 measured up to 250 days. The series is classed as functional, organism-based.
In series [30] the test system is L1210. Put plainly: Antitumor activity against mouse L1210 cells xenografted in DBA/2J mouse assessed as mean survival days at 500 ug/kg, ip administered on day 1, 5 and 9 relative to control. The series is classed as functional. Summed up: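 Syngeneic L1210 cells (1 × 10⁶) given ip to B6D2F1 mice on day 0. Ten mice per group, randomised to vehicle control or treatment. Compound given in 100% DMSO ip on days 1, 5 and 9, with daily monitoring. T/C = total survival days of treated group ÷ total survival days of control × 100.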

In series [31] the test system is L1210. Put plainly: Antitumor activity against mouse L1210 cells xenografted in DBA/2J mouse assessed as disease cure at 250 […], ip administered on day 1, 5 and 9 measured up to 250 days. Format: functional, organism-based.
For series [32], the system named is L1210. The series is described as follows: Antitumor activity against mouse L1210 cells xenografted in DBA/2J mouse assessed as disease cure at 60 […], ip administered on day 1, 5 and 9 measured up to 250 days. The series is classed as functional, organism-based.
The test system of series [33] is L1210. The series is described as follows: Antitumor activity against mouse L1210 cells xenografted in DBA/2J mouse assessed as mean survival days at 100 ug/kg, ip administered on day 1, 5 and 9 relative to control. The series is classed as functional.
The test system of series [34] is L1210. The series is described as follows: Antitumor activity against mouse L1210 cells xenografted in DBA/2J mouse assessed as mean survival days at 250 ug/kg, ip administered on day 1, 5 and 9 relative to control. Format: functional.
The subject of series [35] is L1210. Put plainly: Antitumor activity against mouse L1210 cells xenografted in DBA/2J mouse assessed as disease cure at 100 […], ip administered on day 1, 5 and 9 measured up to 250 days. Format: functional, organism-based.
Series [36] can be described thus: Chemical stability of the compound in 1:1 of TFA/CH2Cl2-4N HCl/EtOAc solution up to 72 hrs. The note with it: buffer. The series is classed as physicochemical.
The test system of series [37] is L1210. The series is described as follows: Antitumor activity against mouse L1210 cells xenografted in DBA/2J mouse assessed as mean survival days at 300 ug/kg, ip administered on day 1, 5 and 9 relative to control. Format: functional.
In series [38] the test system is L1210. Put plainly: Antitumor activity against mouse L1210 cells xenografted in DBA/2J mouse assessed as mean survival days at 9000 ug/kg, ip administered on day 1, 5 and 9 relative to control. The series is classed as functional.
Series [39] can be described thus: Fraction unbound in human plasma incubated over 48 hrs. Format: ADME, cell-free.
Series [40] can be described thus: Drug degradation in phosphate buffer assessed as cleavage over 4 weeks. Format: physicochemical. The note with it: 672 h.
For series [41], the system named is L1210. The series is described as follows: Antitumor activity against mouse L1210 cells xenografted in DBA/2J mouse assessed as disease cure at 3000 […], ip administered on day 1, 5 and 9 measured up to 250 days. The series is classed as functional, organism-based.
Series [42] has as its system L1210. Put plainly: Antitumor activity against mouse L1210 cells xenografted in DBA/2J mouse assessed as disease cure at 1000 […], ip administered on day 1, 5 and 9 measured up to 250 days. Format: functional, organism-based.
The test system of series [43] is Nucleic Acid. Put plainly: Binding affinity to w794 DNA assessed as DNA alkylation by cell-free assay. The series is classed as nucleic-acid assay.
Series [44] has as its system L1210. Put plainly: Antitumor activity against mouse L1210 cells xenografted in DBA/2J mouse assessed as disease cure at 300 […], ip administered on day 1, 5 and 9 measured up to 250 days. The series is classed as functional, organism-based.
The subject of series [45] is L1210. The series is described as follows: Antitumor activity against mouse L1210 cells xenografted in DBA/2J mouse assessed as mean survival days at 1000 ug/kg, ip administered on day 1, 5 and 9 relative to control. The series is classed as functional.
The test system of series [46] is L1210. Put plainly: Antitumor activity against mouse L1210 cells xenografted in DBA/2J mouse assessed as mean survival days at 3000 ug/kg, ip administered on day 1, 5 and 9 relative to control. The series is classed as functional.
Series [47] has as its system L1210. Put plainly: Antitumor activity against mouse L1210 cells xenografted in DBA/2J mouse assessed as disease cure at 9000 […], ip administered on day 1, 5 and 9 measured up to 250 days. Format: functional, organism-based.

What is called half-life is the time needed for the level to fall by half in the phase considered. For the compound `Br.COC(=O)c1c(C)[nH]c2c(OC(=O)N3CCN(C)CC3)cc3c(c12)[C@H](CBr)CN3C(=O)c1cc2cc(OC)c(OC)c(OC)c2[nH]1` [PIBROZELESIN HYDROBROMIDE], the half-life at 2 µM in series [1] was 20 h.
In general, IC50 refers to the midpoint of a concentration-inhibition curve. A high value points to weaker potency. As for `CC(C)(C)OC(=O)N1C[C@@H](CCl)c2c1cc1c3c(cccc23)NC(=O)O1`, the degraded at 48 h in series [2] was 100%; in [10], 12%; in series [15], 9%; in series [20], 7%; in [22], 19%. Moreover, the degraded at 2 h in series [3] was 18%; in [5], 7%; in [25], < 4%. In addition, the Stability result in series [4], in series [6], in series [7], in series [8], in series [11] and in [12] was “Stable” throughout. The Stability entry in [13], in series [18], in series [19], in series [21] and in [24] was “Stable” in each case. The IC50 in series [9] amounted to 4900 nM. Also, the Drug degradation entry in series [14] and in series [16] was “Active” throughout. Besides, the degraded at 24 h in [17] worked out at 74%; in [23] it was 4%; in series [26], 12%.
`CCN(CC)c1ccc2cc(C(=O)Nc3ccc4[nH]c(C(=O)N5C[C@@H](CCl)c6c5cc(OC(=O)Nc5ccccc5)c5[nH]cc(C)c65)cc4c3)oc2c1` [CARZELESIN]: the half-life at 1 ug/mL in series [27] is < 1 h.
Usually T/C stands for the result in the treated group divided by that in the control group, in per cent. For the compound `O=C(Nc1ccc2[nH]c(C(=O)N3C[C@@H](CCl)c4c3cc(O)c3ccccc43)cc2c1)c1cc2ccccc2[nH]1` [SECO-CBI-INDOLE], the T/C in [28] came to 197%; in series [30] it was 17%; in series [33] it was 36%; in series [34], 21%. Besides, the result in series [29], in series [31], in series [32] and in series [35] was inactive.
Regarding `COc1c(O)c2c(c3cc(C(=O)N4CCc5c4c(O)c(OC)c4[nH]c(C(=O)N6C[C@@H]7C[C@]78C6=CC(=O)c6[nH]cc(C)c68)cc54)[nH]c13)CCN2C(N)=O`, the midpoint of inhibition in series [9], the IC50, lay at 0.02 nM.
Broadly, the fraction unbound is the share of the substance not bound to proteins or other matrix. Low readings indicate extensive binding, high ones weak binding. Compound `O=C1Nc2cccc3c4c(cc(c23)O1)N(C(=O)c1cc2cc(NC(=O)c3cc5ccccc5[nH]3)ccc2[nH]1)C[C@H]4CCl` yielded an IC50 in [9] of 6.6 nM. Further, the Stability result in series [36] is listed as “Stable”. Moreover, the T/C in [37] was 140%; in series [38], >980%; in [45] it was >275%; in [46], >310%. Further, in series [39], the fraction unbound at 48 h was 0.05. The Drug degradation result in series [40] is given as “Not Active”. Moreover, the outcome in [41], in [42], in [43] and in series [44] was inactive. Also, the result in series [47] was Active.
Take `Nc1cccc2c1C(=O)C=C1N(C(=O)c3cc4cc(NC(=O)c5cc6ccccc6[nH]5)ccc4[nH]3)CC3CC123` (racemic): half-maximal inhibition in series [9] (IC50) was put at 0.21 nM.
`O=C1Nc2cccc3c4c(cc(c23)O1)N(C(=O)c1cc2cc(NC(=O)c3cc5ccccc5[nH]3)ccc2[nH]1)C[C@@H]4CCl` displayed an IC50 in series [9] of 40 nM.
The compound `CC(C)(C)OC(=O)N1C[C@H](CCl)c2c1cc1c3c(cccc23)NC(=O)O1` registered an IC50 in [9] of 5800 nM. Compared with the last compound, the IC50 is about 140-fold higher.
